T cell HTS – modulates CD8 T cell binding to vesicles; response (vesicle binding), % at 7 µM; 2C CD8+ T cell-vesicle binding, flow cytometry; active compounds read low; AID 2052; 0.068% of 330,000 active;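 active = response, share of CD8 T cells binding vesicles, and their 90th percentile fluorescence all below set limits, cut at about 80% in these data, passing the limit was not always enough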;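 note: values below 100% mean blocked vesicle binding to the CD8+ T cells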
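Assay system – 2C mouse CD8+ T cells · Also added – QL9-loaded Drosophila micro-vesicles · Timing – Cell–vesicle co-incubation 1.5 h at 37 °C, staining 20 min on ice · Signal – flow cytometry of vesicle-bound cells · Measure – percent CD8+ FL2 mean versus row control · Controls – Peptide-free naked vesicles (low) and QL9 vesicles with 0.7% DMSO vehicle (high)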
Exocytosis inh – blocks lytic granule exocytosis | inhibition, % at 10 µM | TALL-104 LAMP-1 surface exposure, flow cytometry; cells stimulated with thapsigargin and PMA | 0.66% of 360,000 active;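 active = inhibition above about 55%, limit read from the data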
MPTP inh – inhibitors of mitochondrial permeability transition pore | AID 602449 | inhibition, % at 10 µM | isolated mouse mitochondria, Ca2+ swelling absorbance, 30 min | 1.4% of 360,000 active;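 active = inhibition of 50% or more, scaled per plate between neutral and stimulator controls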;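 note: 0% = DMSO wells given calcium and 100% = 1 mM EGTA wells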
V-ATPase pH – yeast V-ATPase proton transport regulation by pHLuorin | S. cerevisiae, pHLuorin cytosolic pH fluorescence | response, % at 10 µM | 0.37% of 350,000 active | AID 504577; in the data active = response mostly above about 7.3%, no sharp cut-off; inactive = mostly below about 5.4%; note: actives read high
Beta2AR agonist – human beta-2 adrenergic receptor agonism by FAP; P07550; Am2.2-beta2AR cells, FAP receptor internalization, flow cytometry; response, % (test concentration not listed); 0.43% of 340,000 active; AID 504454;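 active = response above a set limit, near 3 SD of response in nonfluorescent compounds, cut at about 42% in these data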
Target sequence (P07550 whole entry, looked up): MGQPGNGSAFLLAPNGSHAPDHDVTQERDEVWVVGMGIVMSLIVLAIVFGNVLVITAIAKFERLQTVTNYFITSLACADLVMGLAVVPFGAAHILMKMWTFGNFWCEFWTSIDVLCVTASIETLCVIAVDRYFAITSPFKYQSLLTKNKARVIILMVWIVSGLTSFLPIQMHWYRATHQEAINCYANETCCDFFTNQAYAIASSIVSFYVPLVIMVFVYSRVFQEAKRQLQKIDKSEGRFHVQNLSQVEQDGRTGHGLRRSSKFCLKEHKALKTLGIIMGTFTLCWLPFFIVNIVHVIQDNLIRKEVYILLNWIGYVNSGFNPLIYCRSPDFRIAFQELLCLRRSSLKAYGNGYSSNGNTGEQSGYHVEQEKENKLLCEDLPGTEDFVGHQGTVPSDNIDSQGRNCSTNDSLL
rCAG binder – r(CAG) repeat RNA binding | TO-PRO-1 dye displacement fluorescence | inhibition, % at 3 µM | 1.3% of 370,000 active;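 active = inhibition above the plate cutoff, the mean of all test compounds on that plate plus 3 SD, cut at about 35% in these data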;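 note: 0% = DMSO alone and 100% = 100 µM mitoxantrone as full dye displacement; higher means more dye released from RNA so lower well fluorescence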
MPTP counter – membrane potential counter-screen of mitochondrial pore inhibitors; 78% of 5,000 active; AID 624504; isolated mitochondria, Rhodamine 123 fluorescence; inhibition, % at 10 µM; shares compounds with MPTP inh; in the data active = inhibition above about 22%;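 note: 0% = DMSO vehicle and 100% = positive control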
MPTP abs DR – MPTP inhibition, dose response swelling confirmation; shares compounds with MPTP inh; isolated mitochondria swelling, absorbance; IC50, µM; 58% of 780 active; in the data active = IC50 below about 20 µM
MPTP cs DR – counter-screen for mitochondrial permeability transition pore inhibitors, dose response; shares compounds with MPTP inh; AID 651564; IC50, µM; isolated mitochondria counterscreen, fluorescence read-out; 49% of 780 active; in the data active = IC50 below about 80 µM
Exocytosis CP01 – blocks lytic granule exocytosis | shares compounds with Exocytosis inh | TALL-104 cells, LAMP-1 externalization, flow cytometry; stimulated with PMA plus thapsigargin | inhibition, % at 10 µM | 11% of 1,500 active | AID 651954; in the data active = inhibition above about 60%;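 note: 0% = stimulated vehicle wells and 100% = unstimulated wells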
Numbers without * were called inactive; i = inactive; ? = inconclusive; / = not tested or not shown; ! = a repeat was not active. Shown are actives, neighbours in structure and some others; about 3.8% of the full set was active somewhere.

SMILES	T cell HTS	Exocytosis inh	MPTP inh	V-ATPase pH	Beta2AR agonist	rCAG binder	MPTP counter	Exocytosis CP01	others
CC1CCc2c(sc(NC(=S)NC(=O)c3ccccc3)c2C#N)C1 (configuration not stated)	166.5	-1.5	65.9*	-1.8	4.5	3.0	70.2*	/
COc1ccc(C(C(=O)NCc2ccccc2)N(Cc2ccco2)C(=O)c2snc(C(N)=O)c2N)cc1 (configuration not stated)	189.8	40.2	-0.3	3.7	14.9	6.2	/	/
CC(C)C1O/C(=N/C(=O)Nc2ccc(Cl)c(Cl)c2)NC1=O (configuration not stated)	303.5	4.5	92.9*	-2.9	15.1	9.7	91.6*	/
COc1ccc(N/N=C/c2c(C(=O)O)ccc3ccccc23)cc1	679.8	?	82.3*	1.6	6.4	22.2	51.7*	/
Cc1ccc2sc(N(CCCN(C)C)C(=O)c3ccc(S(=O)(=O)N(C)C4CCCCC4)cc3)nc2c1C	253.3	61.6*	88.4*	0.1	29.3	3.7	-18.3	36.0
COc1ccc(C(=O)C2CCCN(Cc3cccn3-c3ccc(Cl)cn3)C2)c(OC)c1 (configuration not stated)	170.3	68.5*	75.6*	-2.7	17.1	12.4	98.6*	-1.2
S=C(NCc1ccco1)Nc1ccc(Oc2ccc(Cl)cc2)cc1	677.8	4.7	72.9*	1.2	-1.3	1.8	89.8*	/
CCOC(=O)Nc1ccc2c(c1)N(C(=O)CN)c1ccccc1CC2	353.8	0.2	-1.4	3.5	4.2	3.0	/	/
CCc1ccc(CN(C)C(=O)c2cc(COc3cccc4cnccc34)on2)cc1	147.7	6.2	99.4*	-3.2	-6.4	0.0	102.8*	/
O=C(c1cccc(I)c1)N1CCC(Oc2cccnc2)CC1	/	/	/	/	/	1.0	/	/
COC(=O)c1cc2c(c3c4cc(F)ccc4n(S(=O)(=O)c4cccc(C)c4)c13)C(=O)N(Cc1ccc(C(F)(F)F)cc1)C2	/	/	/	/	/	12.2	/	/
CCOC(=O)C1(Cc2ccccc2)CCN(Cc2ccc(C(F)(F)F)cc2)CC1	/	/	/	/	/	0.1	/	/
O=C1NN(c2ccccc2)C(=O)/C1=C/c1ccc(-c2ccc(C(=O)O)cc2)o1	159.3	1.4	1.4	-2.7	2.4	33.5	/	/
CCCCCCC(=O)Nc1ccc(S(=O)(=O)Nc2onc(C)c2C)cc1	299.1	6.1	2.0	1.1	-4.0	18.0	/	/
COc1ccccc1-c1cc(C(F)(F)F)nc(S(=O)(=O)CCCC(=O)Nc2cccnc2Cl)n1	/	28.0	-0.8	2.3	11.6	1.5	/	/
CCOc1cc(CNCCO)cc(Br)c1OCc1ccc(Cl)cc1	140.6	63.3*	90.1*	2.3	35.7	10.1	-22.6	-6.2	MPTP abs DR=3.79*;MPTP cs DR=61.2*
CCCCNc1c(-c2ccc(OC)c(SC3CCCCC3)c2)nc2ccc(C)cn12	150.2	86.0*!	76.4*!	-0.4	75.7*	5.6	98.1*	77.1*
CCN(C(=O)C1CCN(c2ncccn2)CC1)c1ccccc1	/	/	/	/	/	-1.4	/	/
CCC(C)CNC(=O)CN1C(=O)C2CCCCN2C(=O)c2ccccc21 (configuration not stated)	/	/	/	/	/	-0.6	/	/
CCN(Cc1ccccc1)S(=O)(=O)c1ccc(C(=O)N(CCCN(C)C)c2nc3c(C)c(C)ccc3s2)cc1	261.5	59.6*	81.9*	-2.6	33.9	3.2	-15.4	33.4
Cc1nn(CC(=O)NCCCN2CCC(Cc3ccccc3)CC2)c(=O)c2cc(-c3ccccc3)nn12	293.7	87.3*	74.5*	10.9	29.3	2.3	-6.0	3.1	MPTP abs DR=i;MPTP cs DR=>80
O=c1cc(CSc2nnc(Nc3ccccc3)s2)nc2sccn12	402.4	-6.0	-1.9	2.0	-2.7	2.1	/	/
Cc1cccc(C(=O)NNC2=C(C(=O)C(F)(F)F)CCC2)c1O	258.6	17.0	92.8*	-2.4	12.1	14.8	92.1*	/
COC(=O)[C@]12CCCCC=C1N(Cc1ccc(OC)cc1)C(=O)[C@@H]2CC(=O)NCc1ccc(OC)c(OC)c1	/	/	/	/	/	1.2	/	/
COc1ccc(C(=O)NNC(=S)NC(=O)/C=C/c2cccs2)cc1	392.9	-2.3	30.7	-2.2	-4.3	0.0	/	/
SMILES	T cell HTS	Exocytosis inh	MPTP inh	V-ATPase pH	Beta2AR agonist	rCAG binder	MPTP counter	Exocytosis CP01	others
Cc1cccc(Cn2nc(C(C)(C)C)cc2C(=O)Nc2ccc(F)cc2)c1	166.0	55.7*	82.8*	-2.7	36.0	-1.8	87.0*	0.0
Cc1ccc2c(c1)c1c3n2CCCNC3CCC1 (configuration not stated)	422.3	0.3	-5.4	3.1	10.1	2.8	/	/
C=CCN(CC#CC1=CCCCC1)Cc1ccccc1	/	/	/	/	/	-1.1	/	/
Cc1cc(Nc2cccc(Cl)c2)nc(NCc2ccccc2)n1	125.3	70.2*	82.2*	8.1	-10.8	3.4	86.8*	-8.6
Oc1ccccc1C1CC(c2cccs2)=NC(c2cccc(Br)c2)N1 (configuration not stated)	i	69.2*	84.2*	4.2	8.7	9.1	96.9*	-14.6
O=C(CN(c1cccc(C(F)(F)F)c1)S(=O)(=O)c1ccc(Cl)c([N+](=O)[O-])c1)NCc1ccc(F)cc1	166.7	25.7	74.3*	-1.2	22.6	5.5	66.6*	/
COCCNC(=O)/C(C#N)=C/c1ccc(OCc2ccccc2)cc1	165.2	-6.7	-0.1	-2.1	-3.8	-2.4	/	/
CCOC(=O)C1(CCOc2ccccc2)CCN(Cc2ccc(OC)c(COC)c2)CC1	278.2	73.6*	86.4*	-1.1	5.7	-11.2	74.5*	-9.2
O=[N+]([O-])c1ccc2nc(C(O)C(O)c3nc4ccc([N+](=O)[O-])cc4[nH]3)[nH]c2c1 (configuration not stated)	180.8	7.9	-0.2	-0.6	-6.5	6.4	/	/
Cc1cc(F)ccc1-c1cc(C(=O)NCc2cc(C(F)(F)F)cc(C(F)(F)F)c2)[nH]n1	/	-4.5	84.4*	/	/	-1.6	104.0*	/
COc1cccc(N2CCN(c3ncnc4c3[nH]c3ccc(F)cc34)CC2C)c1 (configuration not stated)	141.8	98.5*	99.6*	/	40.6	5.9	92.7*	103.6*
O=C(OC12CCCN(C1)/C(=C/c1ccc(Cl)cc1)C2)C1CCCC1 (configuration not stated)	/	/	/	/	/	3.4	/	/

Source: PubChem (several laboratories)
